Laboratory results as given in ChEMBL document CHEMBL3286281, “Amino derivatives of glycyrrhetinic acid as potential inhibitors of cholinesterases” (Bioorg Med Chem, 2014).

Tests used:
[1] = tested on: Candida antarctica; experiment: Inhibition of Candida antarctica lipase at 10 uM
Method in brief: (§1)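 Enzyme (bovine erythrocyte carbonic anhydrase II or Candida antarctica lipase) in 50 mM Tris-HCl pH 8.0 preincubated with compound for 20 min at 37 °C. Reaction started with 4-nitrophenyl acetate substrate. Absorbance at 415 nm followed each minute for 10 min at 37 °C, in duplicate. Relative inhibition taken as the slope ratio, compound over blank, over the linear range.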

[2] = biological target: T1, Papain (Carica papaya) (UniProt P00784); experiment: Inhibition of Carica papaya papain at 10 uM
T1 sequence (whole entry): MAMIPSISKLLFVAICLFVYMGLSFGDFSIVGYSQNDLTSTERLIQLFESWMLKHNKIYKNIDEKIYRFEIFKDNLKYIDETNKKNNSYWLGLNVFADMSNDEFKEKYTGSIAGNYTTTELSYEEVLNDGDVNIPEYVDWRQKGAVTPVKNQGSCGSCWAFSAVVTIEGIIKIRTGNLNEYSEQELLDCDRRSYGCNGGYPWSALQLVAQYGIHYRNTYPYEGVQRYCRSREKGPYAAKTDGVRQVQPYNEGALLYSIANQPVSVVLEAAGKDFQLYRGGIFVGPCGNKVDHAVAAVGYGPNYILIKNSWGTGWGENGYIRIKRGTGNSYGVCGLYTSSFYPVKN
Method in brief: (§2)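 Carica papaya papain in 50 mM Tris-HCl pH 6.2 preincubated with compound for 20 min at 37 °C. Reaction started with 4-nitrophenyl acetate. Absorbance at 415 nm read each minute for 10 min at 37 °C, in duplicate. Relative inhibition calculated as the ratio of slopes, compound versus blank, over the linear range.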

[3] = Selectivity ratio of Ki for Electrophorus electricus AChE to Ki for equine serum BChE
Method in brief: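 Ki from Ellman kinetics at pH 8.0 and 30 °C after 20 min enzyme–inhibitor–DTNB preincubation. Inhibitor at several concentrations plus a water blank; ATChI or BTChI at 0.9375, 0.625, 0.325 and 0.1875 mM. A415 read every 1 min for 30 min, in triplicate. Ki from Lineweaver-Burk, Dixon and Cornish-Bowden plots; F = Ki(AChE)/Ki(BChE).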

[4] = biological target: Carbonic anhydrase 2 (Bos taurus) (UniProt P00921); experiment: Inhibition of bovine erythrocytes carbonic anhydrase 2 at 10 uM; method in brief: as §1
Sequence of Carbonic anhydrase 2 (Bos taurus) (P00921 2-260 limits assumed): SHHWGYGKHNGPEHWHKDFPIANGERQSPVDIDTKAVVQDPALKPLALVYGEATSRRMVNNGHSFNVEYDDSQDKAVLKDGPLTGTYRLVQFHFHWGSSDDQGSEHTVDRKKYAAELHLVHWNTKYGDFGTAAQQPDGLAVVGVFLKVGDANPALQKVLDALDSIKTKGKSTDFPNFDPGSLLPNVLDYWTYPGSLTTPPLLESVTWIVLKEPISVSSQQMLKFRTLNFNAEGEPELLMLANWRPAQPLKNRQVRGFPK

[5] = biological target: Acetylcholinesterase (Electrophorus electricus) (UniProt O42275); experiment: Inhibition of Electrophorus electricus AChE using acetylthiocholine iodide as substrate at 10 uM after 20 mins measured for 1 min interval for 30 mins by Ellman's method
Sequence of Acetylcholinesterase (Electrophorus electricus) (O42275 24-633 limits assumed): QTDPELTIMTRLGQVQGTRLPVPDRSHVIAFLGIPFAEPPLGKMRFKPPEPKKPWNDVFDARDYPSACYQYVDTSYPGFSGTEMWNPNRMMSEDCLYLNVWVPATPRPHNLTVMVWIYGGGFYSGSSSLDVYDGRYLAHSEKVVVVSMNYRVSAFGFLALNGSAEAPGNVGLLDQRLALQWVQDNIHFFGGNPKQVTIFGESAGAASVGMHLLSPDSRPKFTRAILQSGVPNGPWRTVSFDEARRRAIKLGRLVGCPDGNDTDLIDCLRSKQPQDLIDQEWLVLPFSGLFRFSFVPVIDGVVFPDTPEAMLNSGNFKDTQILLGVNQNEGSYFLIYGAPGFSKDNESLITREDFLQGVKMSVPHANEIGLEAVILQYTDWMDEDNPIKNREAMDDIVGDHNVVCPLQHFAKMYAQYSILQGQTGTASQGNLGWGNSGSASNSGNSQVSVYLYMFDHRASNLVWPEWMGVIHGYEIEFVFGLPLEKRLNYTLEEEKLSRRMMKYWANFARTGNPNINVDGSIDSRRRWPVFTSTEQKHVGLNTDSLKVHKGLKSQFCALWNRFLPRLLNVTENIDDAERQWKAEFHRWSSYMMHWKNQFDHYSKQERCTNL
Method in brief: (§3)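 Ellman assay in 50 mM Tris-HCl pH 8.0. Enzyme was preincubated with DTNB (3 mM stock) and compound at 30 °C for 20 min. Reaction started with ATChI for AChE or BTChI for BChE. Absorbance at 415 nm was read at 30 °C every 1 min for 30 min. Triplicates.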

[6] = biological target: Acetylcholinesterase (Electrophorus electricus, UniProt O42275); experiment: Inhibition of Electrophorus electricus AChE using acetylthiocholine iodide as substrate after 20 mins measured for 1 min interval for 30 mins by Ellman's method
Sequence of Acetylcholinesterase (O42275 whole entry): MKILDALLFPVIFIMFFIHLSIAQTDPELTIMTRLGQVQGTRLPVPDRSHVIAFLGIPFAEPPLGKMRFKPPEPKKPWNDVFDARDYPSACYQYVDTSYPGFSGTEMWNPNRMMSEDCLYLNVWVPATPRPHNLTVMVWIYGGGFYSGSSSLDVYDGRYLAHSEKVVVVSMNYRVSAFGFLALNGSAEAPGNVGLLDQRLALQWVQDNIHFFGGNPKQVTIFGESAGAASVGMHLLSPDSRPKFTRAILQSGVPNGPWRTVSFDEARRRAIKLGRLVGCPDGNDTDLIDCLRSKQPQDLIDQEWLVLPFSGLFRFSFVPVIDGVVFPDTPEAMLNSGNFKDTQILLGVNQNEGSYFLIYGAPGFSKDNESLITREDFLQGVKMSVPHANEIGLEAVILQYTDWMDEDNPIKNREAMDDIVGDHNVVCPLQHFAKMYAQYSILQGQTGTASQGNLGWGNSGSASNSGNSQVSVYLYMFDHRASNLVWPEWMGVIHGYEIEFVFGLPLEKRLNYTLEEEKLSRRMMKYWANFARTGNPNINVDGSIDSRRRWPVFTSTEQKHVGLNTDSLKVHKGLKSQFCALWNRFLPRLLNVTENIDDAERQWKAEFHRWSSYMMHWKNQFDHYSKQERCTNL

[7] = Cytotoxicity against mouse NIH/3T3 cells after 96 hrs by sulforhodamine-B assay; format: cell-based; conditions: NIH3T3, 96 h
Method in brief: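 NIH 3T3 murine embryonic fibroblasts grown as monolayers in RPMI 1640 with 10% heat-inactivated FBS and penicillin/streptomycin, 37 °C, 5% CO2. Cells seeded, then exposed after 24 h to serial dilutions (0-30 μM) for 96 h, DMSO or DMF ≤0.5%. Fixed with 10% TCA at 4 °C, stained with 0.4% SRB, dye solubilized in 10 mM Tris base, absorbance read at 570 nm. Survival relative to untreated controls gave IC50. Triplicate.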

[8] = biological target: Cholinesterase (Equus caballus, UniProt P81908); experiment: Inhibition of equine serum BChE using butyrylthiocholine iodide as substrate after 20 mins measured for 1 min interval for 30 mins by Ellman's method
Sequence of Cholinesterase (P81908 whole entry): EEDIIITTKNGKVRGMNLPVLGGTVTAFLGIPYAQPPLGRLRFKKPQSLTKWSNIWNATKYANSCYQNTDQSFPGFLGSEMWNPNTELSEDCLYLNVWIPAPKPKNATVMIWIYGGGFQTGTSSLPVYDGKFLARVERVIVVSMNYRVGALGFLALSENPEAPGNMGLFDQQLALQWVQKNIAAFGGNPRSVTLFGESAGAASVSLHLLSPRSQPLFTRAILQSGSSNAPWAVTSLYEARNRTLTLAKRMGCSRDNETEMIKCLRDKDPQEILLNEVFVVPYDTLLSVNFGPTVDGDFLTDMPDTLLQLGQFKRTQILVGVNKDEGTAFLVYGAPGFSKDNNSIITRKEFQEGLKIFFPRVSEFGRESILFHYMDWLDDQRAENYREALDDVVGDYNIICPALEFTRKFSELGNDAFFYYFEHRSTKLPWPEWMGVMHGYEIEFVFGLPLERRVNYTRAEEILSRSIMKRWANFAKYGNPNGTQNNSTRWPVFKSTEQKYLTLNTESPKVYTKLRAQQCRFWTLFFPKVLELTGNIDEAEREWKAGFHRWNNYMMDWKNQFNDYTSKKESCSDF

[9] = biological target: Cholinesterase (Equus caballus) (UniProt P81908); experiment: Inhibition of equine serum BChE using butyrylthiocholine iodide as substrate at 10 uM after 20 mins measured for 1 min interval for 30 mins by Ellman's method; method in brief: as §3
Sequence of Cholinesterase (Equus caballus) (P81908 whole entry): as above

[10] = Solubility of the compound; format: physicochemical
[11] = tested on: Candida antarctica; experiment: Inhibition of Candida antarctica lipase at 50 uM; method in brief: as §1
[12] = biological target: Cholinesterase (Equus caballus) (UniProt P81908); experiment: Inhibition of equine serum BChE using butyrylthiocholine iodide as substrate at 50 uM after 20 mins measured for 1 min interval for 30 mins by Ellman's method; method in brief: as §3
[13] = biological target: T1, Papain (Carica papaya); experiment: Inhibition of Carica papaya papain at 50 uM; method in brief: as §2
[14] = biological target: Acetylcholinesterase (Electrophorus electricus) (UniProt O42275); experiment: Inhibition of Electrophorus electricus AChE using acetylthiocholine iodide as substrate at 50 uM after 20 mins measured for 1 min interval for 30 mins by Ellman's method; method in brief: as §3
[15] = biological target: Carbonic anhydrase 2 (Bos taurus) (UniProt P00921); experiment: Inhibition of bovine erythrocytes carbonic anhydrase 2 at 50 uM; method in brief: as §1

SMILES	inhibition [1] [%]	inhibition [2] [%]	Ratio Ki [3]	inhibition [4] [%]	inhibition [5] [%]	Ki [6] [µM]	IC50 [7] [µM]	Ki [8] [µM]	inhibition [9] [%]	solubility [10]	inhibition [11] [%]	inhibition [12] [%]	inhibition [13] [%]	inhibition [14] [%]	inhibition [15] [%]
CC1(C)[C@@H](O)CC[C@]2(C)[C@H]3C(=O)C=C4[C@@H]5C[C@@](C)(C(=O)On6nnc7ccccc76)CC[C@]5(C)CC[C@@]4(C)[C@]3(C)CC[C@@H]12	32	0	> 2.04	27	49	> 20	> 30	9.81	68	–	–	–	–	–	–
COC(=O)[C@@]1(C)CC[C@]2(C)CC[C@]3(C)C(=CC(=O)[C@@H]4[C@@]5(C)CC[C@H](OC(=O)[C@@H](N)CC(C)C)C(C)(C)[C@@H]5CC[C@]43C)[C@@H]2C1	–	–	–	–	–	–	–	–	–	Insoluble	–	–	–	–	–
COC(=O)CC[C@H](N)C(=O)O[C@H]1CC[C@]2(C)[C@H]3C(=O)C=C4[C@@H]5C[C@@](C)(C(=O)OC)CC[C@]5(C)CC[C@@]4(C)[C@]3(C)CC[C@H]2C1(C)C	–	–	–	–	–	–	–	–	–	Insoluble	–	–	–	–	–
COC(=O)[C@@]1(C)CC[C@]2(C)CC[C@]3(C)C(=CC(=O)[C@@H]4[C@@]5(C)CC[C@H](OC(=O)[C@@H](N)CCN)C(C)(C)[C@@H]5CC[C@]43C)[C@@H]2C1	–	–	< 0.19	–	–	18.7	3.05	> 100	–	–	38	16	0	68	0
CC1(C)[C@@H](O)CC[C@]2(C)[C@H]3C(=O)C=C4[C@@H]5C[C@@](C)(C(=O)NCCCN)CC[C@]5(C)CC[C@@]4(C)[C@]3(C)CC[C@@H]12	–	–	> 18.4	–	–	> 100	> 30	5.43	–	–	51	79	0	35	0
COC(=O)[C@@]1(C)CC[C@]2(C)CC[C@]3(C)C(=CC(=O)[C@@H]4[C@@]5(C)CC[C@H](OC(=O)[C@@H](N)C(C)C)C(C)(C)[C@@H]5CC[C@]43C)[C@@H]2C1	–	–	–	–	–	–	–	–	–	Insoluble	–	–	–	–	–
COC(=O)[C@@]1(C)CC[C@]2(C)CC[C@]3(C)C(=CC(=O)[C@@H]4[C@@]5(C)CC[C@H](OC(=O)[C@@H](N)CCC(=O)OCc6ccccc6)C(C)(C)[C@@H]5CC[C@]43C)[C@@H]2C1	–	–	< 0.16	–	–	16.1	> 30	> 100	–	–	51	16	0	58	15
COC(=O)[C@@]1(C)CC[C@]2(C)CC[C@]3(C)C(=CC(=O)[C@@H]4[C@@]5(C)CC[C@H](OC(=O)[C@H](C)N)C(C)(C)[C@@H]5CC[C@]43C)[C@@H]2C1	–	–	–	–	–	–	–	–	–	Insoluble	–	–	–	–	–
CC1(C)[C@@H](O)CC[C@]2(C)[C@H]3C(=O)C=C4[C@@H]5C[C@@](C)(C(=O)OCCCCCCBr)CC[C@]5(C)CC[C@@]4(C)[C@]3(C)CC[C@@H]12	–	–	< 0.13	–	–	13	> 30	> 100	–	–	45	30	0	43	0
